Screening results: PubChem BioAssay, several laboratories
aSyn UTR inh: 5' untranslated region of α-synuclein, MLPCN primary screen | alpha-synuclein 5'UTR reporter, inhibitor activity | inhibition, % (tested at 7.5 µM) | hit rate 0.82% among 300,000 | AID 1813; in the data active means inhibition above about 60%; inconclusive means no clear call, values can overlap the other calls;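 further: H4 neuroglioblastoma cells stably carrying SNCA 5'UTR luciferase fusion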
T cruzi repl: blocks replication of Trypanosoma cruzi; T. cruzi beta-gal in NIH3T3, luminescence, 90 h; inhibition, % (concentration not given with the values); hit rate 1.4% among 300,000; AID 1885;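 active means mean inhibition across valid replicates above about 55%, limit read from the data; inconclusive means mean below that limit but half or more replicates reach it; inactive means mean below it, under half of replicates reach it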;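 further: signal also drops with host cell toxicity which is not excluded here; higher percent means less beta-gal luminescence so fewer parasites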
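Material: NIH/3T3 host cells with β-galactosidase reporter T. cruzi; Input: 5,000 host fibroblasts per well; Medium: DMEM, 2% fetal bovine serum; Compound: 50 nL DMSO compound solution per well; Schedule: 3 h host attachment, then at least 90 h co-culture; Detection: luminescent β-galactosidase signal after 60 min lysis.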
Mdm2 MdmX PPI: human Mdm2/MdmX binding inhibition. O15151+Q00987. SaOS-2 split-luciferase Mdm2/MdmX complementation, luminescence. inhibition, % at 8 µM. hit rate 3% among 330,000;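 active means inhibition of at least 50% at 8 µM in the primary screen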
CSC inhib: blocks cancer stem cells | cancer stem cell-like cells viability, luminescence | inhibition, % at 7.5 µM | hit rate 1.1% among 300,000 | AID 2717; in the data active means inhibition above about 75%; inconclusive means no clear call, values can overlap the other calls; tested in HMLE shEcad cells
SKKanGAS inh: SKKanGAS growth inhibition. S. pyogenes SKKanGAS, kanamycin growth, BacTiter-Glo, 6 h. inhibition, % at 7.5 µM. hit rate 1.3% among 300,000. AID 1662;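 active means mean replicate score, as percent of positive control median, at least 50; inconclusive means mean below 50 but one replicate at or above 50; inactive means mean and every replicate below 50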;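 further: strain carries kanamycin resistance gene driven by streptokinase promoter and grows in 40 µg/ml kanamycin; loss of luminescence reflects streptokinase promoter inhibition or plain growth inhibition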
A number is an active result; - = inactive; ? = inconclusive; . = no result given. In the library only some 5.4% were active in any assay of this set; here they are far more common.

SMILES	aSyn UTR inh	T cruzi repl	Mdm2 MdmX PPI	CSC inhib	SKKanGAS inh
CCCn1c(=O)c(C(=O)N/N=C/c2ccc(F)cc2)c(O)c2ccccc21	-	-	-	-	103
CCn1cc(CN2CCCC(C(=O)Nc3cccc(-c4cc5ccccc5[nH]4)c3)C2)c(C)n1 (configuration not stated)	-	-	-	-	-
CCOC(=O)/C(=N/Nc1ccccc1)c1csc(Nc2ccccc2)n1	-	61.5	-	107.3	91.2
Clc1ccccc1N1CCN(Cc2c[nH]c3ccccc23)CC1	64.1	73.7	-	-	-
O=C(O)CN1C(=O)/C(=C\c2cc(Br)ccc2OCc2ccc(Cl)cc2)SC1=S	-	-	.	98	94
FC(F)(F)c1cccc(Nc2nc(N3CCOCC3)nc(N3CCOCC3)n2)c1	-	-	-	-	-
O=C1/C(=C/Nc2ccc3c(c2)OCO3)CCc2ccccc21	96	-	-	-	-
CCOC(=O)CSc1nc2sc3c(c2c(=O)n1C1CCCCC1)CCN(C)C3	-	57	-	-	-
N=c1c(S(=O)(=O)c2ccc(Cl)cc2)cc2c(=O)n3ccccc3nc2n1C1CCCC1	-	55	-	-	-
Cc1ccc(N/C=C/C(=O)c2ccc(C)cc2)cc1	-	-	-	-	-
CN(Cc1ccc(OC(F)F)cc1)Cc1nc2c(Br)cc(Br)cc2c(=O)[nH]1	-	-	-	-	62
O=c1c(-c2ccccc2)nnc2sc(COc3ccc(Br)cc3)nn12	-	-	-	-	-
CCOC(=O)N1CCN(C(=O)c2oc3ccc(S(=O)(=O)N4CCOCC4)cc3c2C)CC1	-	-	-	-	-
COc1cccc(-n2c(CN3CCN(c4cccc(C)c4)C(C)C3)nc3ccc([N+](=O)[O-])cc3c2=O)c1 (configuration not stated)	-	59	-	-	-
O=C(NCc1nc2ccccc2[nH]1)c1ccco1	-	-	-	-	-
Cc1ccn2cc(-c3ccc(Br)cc3)nc2c1	63	-	-	-	-
CCCCC(=O)N1C/C=C\C(c2ccc(OC)cc2)N(Cc2ccc(F)cc2)C(=O)[C@H]1Cc1ccccc1 (some centres not stated)	-	64	-	-	-
COCc1ccc(CN2CCC(n3nccc3NC(=O)CCOc3ccccc3)CC2)o1	-	-	-	-	-
C=CCn1c2ccccc2c(=O)c2cc(C#Cc3ccccn3)ccc21	.	.	-	76	.
Cc1ccc(C(=O)N(C)c2ccc(OCC(=O)N3c4ccc(C)cc4C4CN(C)CCC43)cc2)cc1 (configuration not stated)	-	68	-	-	-
COc1ccc(/C=N/NC(=O)c2cc(C34CC5CC(CC(C5)C3)C4)[nH]n2)cc1OC	-	-	-	-	-
COc1cc(/C=c2\sc3n(c2=O)C(c2ccccc2)C(c2ccccc2)=NN=3)ccc1O (configuration not stated)	.	.	-	103	.
CCCCc1ccc(-c2nc(-c3ccncc3)no2)cc1	91.5	-	-	.	-
CC(/C=C1\SC(=S)N(CCCC(=O)Nc2ccc(C(=O)O)c(O)c2)C1=O)=C\c1ccccc1	-	-	.	-	100
NNC(=O)/C(=N/Nc1ccccc1)S(=O)(=O)c1ccc(Cl)cc1	-	-	-	-	74
SMILES	aSyn UTR inh	T cruzi repl	Mdm2 MdmX PPI	CSC inhib	SKKanGAS inh
CCOc1ccc(-c2cnc3ccccc3n2)cc1	92	-	-	-	-
Cc1cc(CNC(=O)CC2C(=O)NCCN2CC(C)(C)C)nn1C (configuration not stated)	-	-	-	-	-
Cc1cc(C(=O)CN2C(=O)C(=O)N(Cc3ccccc3)C2=O)c(C)n1Cc1ccc(F)cc1	.	.	-	.	.
CC1CN(c2ccc([N+](=O)[O-])c(NCCOc3ccc(Cl)cc3)c2)CC(C)N1 (configuration not stated)	104	-	-	108	-
C/C(=N\Nc1nc2ccccc2[nH]1)c1ccc2c(c1)OCO2	-	78.4	-	.	58.4
CCN(c1cccc(C)c1)S(=O)(=O)c1cc(CN2C(=O)c3cccnc3C2=O)ccc1OC	-	-	-	-	-
c1csc(-c2noc(CN3CCc4sccc4C3)n2)c1	-	-	-	-	-
Nc1nc(-c2ccccn2)nc(N)c1Cc1ccc(Cl)cc1Cl	-	73	-	-	114
COc1ccccc1CN1CC(C(=O)NCc2ncccc2C)CCC1=O (configuration not stated)	-	-	-	-	51
O=C(Nc1ccc2c(c1)OCCO2)C(=O)c1c[nH]c2ccccc12	-	-	-	106.7	-
CN1CCN(C(CNC(=O)c2ccc(Br)o2)c2ccc(F)cc2)CC1 (configuration not stated)	-	62	-	-	-
Cc1cccc(C(C)C)c1NC(=O)c1cc2ccccc2o1	-	-	-	-	-
c1ccc(Oc2nc(-c3ccccn3)nc3ccccc23)cc1	-	65	-	-	109
Cc1ccccc1OCC(=O)Nc1ccccc1N1CCCCC1	-	-	-	-	57.3
CCC(C)(C)c1ccc(Oc2ccc(N)cc2)cc1	127	-	.	.	-
Cc1ccccc1-c1nc(CS(=O)CC(=O)NC2CCCCC2)c(C)o1 (configuration not stated)	-	-	-	-	-
O=C(N/N=C/c1cccc(F)c1)c1c(O)c2ccccc2[nH]c1=O	-	-	.	-	92
Cc1cc(NC(=O)c2cc(-c3ccccn3)nc3ccccc23)no1	-	-	-	-	-
CCOC(=O)C1=C(C)N=c2s/c(=C\c3ccc(O)c([N+](=O)[O-])c3)c(=O)n2C1c1ccccc1OC (configuration not stated)	-	-	-	-	58
Cc1ccc(/C=C/C(=O)c2cc(Br)ccc2OC(=O)c2ccco2)cc1	-	-	-	93.3	-
CN(C)c1nc(N)ncc1-c1ccc(Oc2ccccc2)cc1	-	70	-	-	-
CCOC(=O)Cc1csc(NC(=O)CSc2nnc(-c3ccc(OC)cc3)n2C)n1	-	70	-	-	-
Cc1ccc(NC2=C/C(=N/S(=O)(=O)c3cccs3)c3ccccc3C2=O)cc1C	-	-	.	-	-
CCOC(=O)Cn1cc(/C=C/[N+](=O)[O-])c2ccccc21	-	-	-	-	-
CCCCNC(=S)N(C)/N=C/c1ccc2c(c1)OCO2	-	-	-	83	-
SMILES	aSyn UTR inh	T cruzi repl	Mdm2 MdmX PPI	CSC inhib	SKKanGAS inh
Cc1ccc(-c2cc(-c3ccccc3)no2)c(O)c1	-	-	.	-	-
Cc1c(N2C(=O)CSC2c2ccco2)c(=O)n(-c2ccccc2)n1C (configuration not stated)	-	-	-	-	-
COc1ccc(/C=N/Nc2nc(Nc3ccccc3)nc(N3CCCCC3)n2)cc1OC	-	-	-	-	72.0
COCCOC(=O)C1=C(C)NC(C)=C(C(=O)OC(C)C)C1c1cccc([N+](=O)[O-])c1 (configuration not stated)	-	62	-	-	-
O=C(C1=C[C@H](c2ccc(Br)cc2)C[C@H](OCCCCO)O1)N1CCN(Cc2ccc3c(c2)OCO3)CC1	-	65	-	-	-
CC1CC(C)CN(C(=O)COC(=O)CCCN2C(=O)c3cccc4cccc(c34)C2=O)C1 (configuration not stated)	-	-	-	.	-
CC(C)NC(=S)N/N=C/c1cc(Br)ccc1O	-	-	-	-	62
